Columns and labels:
Rattus norvegicus [1] = experiment: Distribution of radioactivity in liver of Fischer 344 female rat after 60 min of intravenous administration; format: ADME, organism-based; details: in vivo, 1 h
How it was run: (§1)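 Female Fischer 344 rats, 10-12 weeks, 170-200 g, fed ad libitum. The labelled fatty acid was given in 6% bovine serum albumin via a lateral tail vein under ether anaesthesia. Rats were killed by CO2 anaesthesia and cervical fracture; organs were excised, rinsed, blotted, weighed and counted by Ge(Li) analyzer. Results are mean percent injected dose/g with range.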

Rattus norvegicus [2] = experiment: Distribution of radioactivity in heart of Fischer 344 female rat after 5 min of intravenous administration; format: ADME, organism-based; details: in vivo
How it was run: (§2)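 In female Fischer 344 rats, each animal received about 2.5 µCi of the 123mTe-labelled fatty acid (sp act. ~16 mCi/mmol) in 6% bovine serum albumin through a lateral tail vein. Four rats were used per time point. Excised organs were rinsed, blotted, weighed and counted on a Ge(Li) analyzer. Results are mean (range) % injected dose per gram.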

Rattus norvegicus [3] = experiment: Distribution of radioactivity in kidneys of Fischer 344 female rat after 60 min of intravenous administration; format: ADME, organism-based, Kidney; details: in vivo, 1 h
Rattus norvegicus [4] = experiment: Distribution of radioactivity in blood of Fischer 344 female rat after 5 min of intravenous administration; format: ADME, organism-based; details: in vivo; how it was run: as §2
Rattus norvegicus [5] = experiment: Distribution of radioactivity in lungs of Fischer 344 female rat after 30 min of intravenous administration; format: ADME, organism-based, Lung; details: in vivo, 0.5 h; how it was run: as §1
Rattus norvegicus [6] = experiment: Distribution of radioactivity in liver of Fischer 344 female rat after 5 min of intravenous administration; format: ADME, organism-based; details: in vivo
How it was run: (§3)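 Tracer was the 123mTe-labelled fatty acid, about 2.5 μCi per rat (sp act. ~16 mCi/mmol), given in 6% bovine serum albumin into a lateral tail vein. Female Fischer 344 rats, 10-12 weeks, 170-200 g, four per time point. Excised organs were rinsed, blotted and weighed, then counted by Ge(Li) analyzer, with mean percent injected dose/g and range reported.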

Rattus norvegicus [7] = experiment: Distribution of radioactivity in kidneys of Fischer 344 female rat after 30 min of intravenous administration; format: ADME, organism-based, Kidney; details: in vivo, 0.5 h
Rattus norvegicus [8] = experiment: Distribution of radioactivity in kidneys of Fischer 344 female rat after 5 min of intravenous administration; format: ADME, organism-based, Kidney; details: in vivo; how it was run: as §2
Rattus norvegicus [9] = experiment: Distribution of radioactivity in heart of Fischer 344 female rat after 60 min of intravenous administration; format: ADME, organism-based; details: in vivo, 1 h
Rattus norvegicus [10] = experiment: Distribution of radioactivity in lungs of Fischer 344 female rat after 5 min of intravenous administration; format: ADME, organism-based, Lung; details: in vivo; how it was run: as §3
Rattus norvegicus [11] = experiment: Distribution of radioactivity in blood of Fischer 344 female rat after 30 min of intravenous administration; format: ADME, organism-based; details: in vivo, 0.5 h
Rattus norvegicus [12] = experiment: Distribution of radioactivity in lungs of Fischer 344 female rat after 60 min of intravenous administration; format: ADME, organism-based, Lung; details: in vivo, 1 h; how it was run: as §1
Rattus norvegicus [13] = experiment: Distribution of radioactivity in liver of Fischer 344 female rat after 30 min of intravenous administration; format: ADME, organism-based; details: in vivo, 0.5 h; how it was run: as §1
Rattus norvegicus [14] = experiment: Distribution of radioactivity in heart of Fischer 344 female rat after 30 min of intravenous administration; format: ADME, organism-based; details: in vivo, 0.5 h
Rattus norvegicus [15] = experiment: Distribution of radioactivity in blood of Fischer 344 female rat after 60 min of intravenous administration; format: ADME, organism-based; details: in vivo, 1 h

O=C(O)CCCCCCCC[123Te]CCCCCCCCI
Distribution of radioactivity (Rattus norvegicus [1]): 1.65 dose g-1
Distribution of radioactivity (Rattus norvegicus [2]): 1.38 dose g-1
Distribution of radioactivity (Rattus norvegicus [3]): 0.99 dose g-1
Distribution of radioactivity (Rattus norvegicus [4]): 0.13 dose g-1
Distribution of radioactivity (Rattus norvegicus [5]): 0.62 dose g-1
Distribution of radioactivity (Rattus norvegicus [6]): 3.33 dose g-1
Distribution of radioactivity (Rattus norvegicus [7]): 1.05 dose g-1
Distribution of radioactivity (Rattus norvegicus [8]): 1.17 dose g-1
Distribution of radioactivity (Rattus norvegicus [9]): 1.58 dose g-1
Distribution of radioactivity (Rattus norvegicus [10]): 0.67 dose g-1
Distribution of radioactivity (Rattus norvegicus [11]): 0.36 dose g-1
Distribution of radioactivity (Rattus norvegicus [12]): 0.56 dose g-1
Distribution of radioactivity (Rattus norvegicus [13]): 2.11 dose g-1
Distribution of radioactivity (Rattus norvegicus [14]): 2.24 dose g-1
Distribution of radioactivity (Rattus norvegicus [15]): 0.25 dose g-1

Source: ChEMBL document CHEMBL1122064, “Synthesis and biological evaluation of 17-[131I]iodo-9-telluraheptadecanoic acid, a potential imaging agent” (J Med Chem, 1982)
